ChEMBL document CHEMBL5154905, “Reversible Monoacylglycerol Lipase Inhibitors: Discovery of a New Class of Benzylpiperidine Derivatives” (J Med Chem, 2022)
Activity calls are given as the source filed them. The calls are words filed in the database; no cut-off is given here.

Experiments:
[1] = Stability of the compound in pooled human plasma at 3 mM measured up to 24 hrs by UV/LC-MS assay; format: ADME, cell-free; details: read-out: Stability
[2] = Stability of the compound in MeOH solution at 500 uM measured up to 24 hrs by UV/LC-MS analysis; format: physicochemical
[3] = Apparent permeability of the compound in PBS buffer pH 7.4 assessed as membrane retention at 0.5 mM incubated for 5 hrs by PAMPA based UV/LC-MS analysis; format: ADME; details: pH 7.4, 5 h, 500 µM
[4] = Stability of the compound in PBS buffer at pH 7.4 at 500 uM measured up to 24 hrs by UV/LC-MS analysis; format: physicochemical; details: pH 7.4, 24 h
[5] = Aqueous solubility of compound at 1 mg/ml incubated for 24 hrs by LC-MS/MS analysis; format: physicochemical; details: buffer
[6] = Cytotoxicity against human hTERT-HPNE cells assessed as cell growth inhibition incubated for 72 hrs by sulforhodamine B assay; format: toxicity, cell-based
Method in brief: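 SRB growth-inhibition assay. Cells were seeded at 5000 per well and treated after 24 h, once a monolayer had formed, with MAGL inhibitors (0.1–50 μM) for 72 h. Cells were then fixed with trichloroacetic acid at 4 °C and stained with SRB. Bound dye was dissolved in Tris base and read at 490 and 540 nm. IC50 came from curve fitting.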

PDAC-3 [7] = experiment: Induction of apoptosis in human PDAC-3 cells at IC50 measured after 72 hrs by Annexin-V/FITC staining based assay; format: functional, cell-based
Method in brief: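 Fixed with paraformaldehyde, stained with annexin V/FITC in HEPES-buffered saline (pH 7.4) with 2.5 mM CaCl2. Fluorescence read at ex 485/em 535 nm and normalised to cell number from crystal violet staining (595 nm). Triplicate measurements, expressed relative to untreated control.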

[8] = Induction of apoptosis in human PDAC-2 cells assessed as fold change in apoptotic rate at IC50 measured after 72 hrs by Annexin-V/FITC staining based assay relative to control; format: functional
Method in brief: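 Then paraformaldehyde-fixed and stained with annexin V/FITC in HEPES/NaCl/CaCl2 buffer, pH 7.4. Fluorescence read at ex 485/em 535 nm, normalised to cell number by crystal violet (595 nm). Expressed relative to untreated control (=1). Triplicate, mean ± SEM.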

PDAC-3 [9] = experiment: Induction of apoptosis in human PDAC-3 cells assessed as increase in caspase-3 level at IC50 measured after 72 hrs by immunoassay; format: functional, cell-based
Method in brief: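 Cell extracts assayed with a human active caspase-3 ELISA; absorbance 450 nm minus 540 nm. Quantified against a recombinant human caspase-3 standard curve. Triplicate measurements, expressed relative to untreated cells.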

PDAC-3 [10] = experiment: Induction of apoptosis in human PDAC-3 cells assessed as reduction in Bcl-2 […] expression at 5 times IC50 incubated for 24 hrs by qRT-PCR analysis; format: functional, cell-based
PDAC-3 [11] = experiment: Antimigratory activity against human PDAC-3 cells assessed as reduction in MMP9 expression at 5 times IC50 incubated for 24 hrs by qRT-PCR analysis; format: functional, cell-based
PDAC-3 [12] = experiment: Synergistic antiproliferative activity against human PDAC-3 cells assessed as increase in ENT1 expression at 5 times IC50 incubated for 24 hrs in presence of gemcitabine by qRT-PCR analysis; format: functional, cell-based
[13] = biological target: T1, Monoacylglycerol lipase ABHD6 (Mus musculus) (UniProt Q8R2Y0); experiment: Inhibition of ABHD6 in mouse brain membrane at 10 uM using TAMRA-FP serine hydrolase probe as substrate preincubated for 25 mins followed by substrate addition and measured after 25 mins SDS-PAGE analysis; format: cell membranes; details: time 50.0 min
T1 sequence (whole entry): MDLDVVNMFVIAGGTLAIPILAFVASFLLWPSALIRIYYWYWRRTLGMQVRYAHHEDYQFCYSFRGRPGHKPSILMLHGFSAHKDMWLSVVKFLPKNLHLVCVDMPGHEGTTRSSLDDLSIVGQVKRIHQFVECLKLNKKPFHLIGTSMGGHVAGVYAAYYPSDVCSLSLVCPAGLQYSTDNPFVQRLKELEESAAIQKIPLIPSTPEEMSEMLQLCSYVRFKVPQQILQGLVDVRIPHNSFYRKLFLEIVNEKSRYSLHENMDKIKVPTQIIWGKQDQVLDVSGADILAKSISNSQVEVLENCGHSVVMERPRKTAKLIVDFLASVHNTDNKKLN
Method in brief: (§1)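 Mouse half-brain membrane fraction (800g supernatants spun at 16000g, 4 °C; pellet in 50 mM Tris-HCl pH 7.4), diluted to 4 mg/mL in PBS. Preincubated 25 min at 25 °C with test agent (10 μM final) or DMSO, then TAMRA-FP (125 nM final) 25 min at 25 °C. Stopped in Laemmli buffer at 90 °C, run on 12% SDS-PAGE, in-gel fluorescence read. Coomassie confirmed loading. Three independent experiments.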

[14] = biological target: T2, Lysophosphatidylserine lipase ABHD12 (Mus musculus) (UniProt Q99LR1); experiment: Inhibition of ABHD12 in mouse brain membrane at 10 uM using TAMRA-FP serine hydrolase probe as substrate preincubated for 25 mins followed by substrate addition and measured after 25 mins SDS-PAGE analysis; format: cell membranes; details: time 50.0 min; method in brief: as §1
T2 sequence (whole entry): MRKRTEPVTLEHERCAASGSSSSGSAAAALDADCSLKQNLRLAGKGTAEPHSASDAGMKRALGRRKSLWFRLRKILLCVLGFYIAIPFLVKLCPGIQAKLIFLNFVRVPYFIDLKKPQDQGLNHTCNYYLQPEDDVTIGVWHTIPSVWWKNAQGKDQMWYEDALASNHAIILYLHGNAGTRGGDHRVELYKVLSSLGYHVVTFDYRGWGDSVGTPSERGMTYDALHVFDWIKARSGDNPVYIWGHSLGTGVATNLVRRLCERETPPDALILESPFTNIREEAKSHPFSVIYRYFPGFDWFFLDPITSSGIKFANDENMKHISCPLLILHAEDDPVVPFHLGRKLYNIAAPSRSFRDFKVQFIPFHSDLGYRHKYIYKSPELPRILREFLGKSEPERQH

[15] = biological target: T3, Fatty-acid amide hydrolase 1 (Mus musculus) (UniProt O08914); experiment: Inhibition of FAAH in mouse brain membrane at 10 uM using TAMRA-FP serine hydrolase probe as substrate preincubated for 25 mins followed by substrate addition and measured after 25 mins SDS-PAGE analysis; format: cell membranes; details: time 50.0 min; method in brief: as §1
T3 sequence (whole entry): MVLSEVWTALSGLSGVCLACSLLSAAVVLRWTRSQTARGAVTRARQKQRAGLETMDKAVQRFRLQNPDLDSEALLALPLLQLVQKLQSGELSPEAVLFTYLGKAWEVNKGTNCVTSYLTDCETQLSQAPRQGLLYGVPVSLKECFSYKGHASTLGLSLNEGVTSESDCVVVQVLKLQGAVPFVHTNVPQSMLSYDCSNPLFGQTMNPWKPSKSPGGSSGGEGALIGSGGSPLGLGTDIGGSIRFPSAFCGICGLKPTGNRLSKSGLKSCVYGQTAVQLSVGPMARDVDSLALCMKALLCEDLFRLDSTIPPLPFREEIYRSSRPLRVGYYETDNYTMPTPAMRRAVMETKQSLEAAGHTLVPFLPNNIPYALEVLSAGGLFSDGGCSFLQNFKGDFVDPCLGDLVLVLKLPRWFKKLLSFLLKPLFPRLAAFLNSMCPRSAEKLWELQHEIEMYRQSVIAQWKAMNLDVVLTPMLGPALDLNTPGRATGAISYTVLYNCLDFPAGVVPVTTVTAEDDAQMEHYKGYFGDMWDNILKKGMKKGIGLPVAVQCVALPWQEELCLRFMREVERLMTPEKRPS

PDAC-3 [16] = experiment: Antiproliferative activity against human PDAC-3 cells assessed as cell growth inhibition incubated for 72 hrs by sulforhodamine B assay; format: functional, cell-based
Method in brief: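 Primary PDAC3 culture in RPMI-1640 with 10% newborn calf serum, penicillin/streptomycin, 37 °C, 5% CO2. Seeded 5000 cells/well; after 24 h exposed 72 h to MAGL inhibitor (0.1–50 μM, DMSO stock diluted in medium).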

O=C(c1ccc(Sc2cccc(C(F)(F)F)c2)cc1)C1CCN(C(=O)c2cc(O)ccc2F)CC1
half-life at 3000 µM [1]: > 24 h
Stability [2]: > 24 h
R% [3]: 52.6%
Stability [4]: > 24 h
logS0 [5]: < -8.702
solubility [5]: < 1 ng/mL

O=C(c1cc(O)ccc1F)N1CCC(Cc2cccc(Oc3cc(C(F)(F)F)ccn3)c2)CC1
half-life at 3000 µM [1]: > 24 h
Stability [2]: > 24 h
R% [3]: 38.9%
IC50 at 72 h [6]: > 20 µM
Stability [4]: > 24 h
Activity (PDAC-3 [7]): Active
fold change (FC) [8]: 4
Activity (PDAC-3 [9]): Active
Activity (PDAC-3 [10]): Active
Activity (PDAC-3 [11]): Active
Activity (PDAC-3 [12]): Active
logS0 [5]: < -8.676
solubility [5]: < 1 ng/mL

CCCCCCCCCCC[C@@H](C[C@@H]1OC(=O)[C@H]1CCCCCC)OC(=O)[C@H](CC(C)C)NC=O
inhibition [13]: Active
inhibition [14]: Active

NC(=O)c1cccc(-c2cccc(OC(=O)NC3CCCCC3)c2)c1
inhibition [15]: Active

O=C(OC(C(F)(F)F)C(F)(F)F)N1CCN(Cc2ccc(C(F)(F)F)cc2N2CCCC2)CC1
Activity (PDAC-3 [16]): Active
Activity (PDAC-3 [7]): Active
Activity (PDAC-3 [9]): Active

Nc1ccn([C@@H]2O[C@H](CO)[C@@H](O)C2(F)F)c(=O)n1
Activity (PDAC-3 [7]): Active
Activity (PDAC-3 [9]): Active

CN(Cc1cccc(-c2ccncc2)c1)C(=O)Oc1ccc(-c2ccc(C(N)=O)cc2)cc1
inhibition [13]: Active

O=C(Oc1ccc([N+](=O)[O-])cc1)N1CCC(C(O)(c2ccc3c(c2)OCO3)c2ccc3c(c2)OCO3)CC1
Activity (PDAC-3 [16]): Active
Activity (PDAC-3 [7]): Active
Activity (PDAC-3 [9]): Active
